SMILES strings stand for the structures. Where only a bound is given, the exact number is not on record here.

One data set in a line: Induction of mitochondrial uncoupling in rat L6 cells assessed as increase in oxygen consumption rate incubated for 90 mins by Seahorse XF analyzer based assay. It is filed as mitochondria, Mitochondria.
Conditions: not given
Broadly, the EC50 is the concentration at which the effect is half-maximal. On to `CC(=O)c1ccc(Nc2nc3nonc3nc2O)cc1`, for which the EC50 was found to be 93.7 µM.
The same measure, in the same setting: for `CC(Nc1nc2nonc2nc1O)C12CC3CC(CC(C3)C1)C2` (stereo not drawn) the value was 4.9 µM; for `Oc1nc2nonc2nc1NCc1ccc(OC(F)(F)F)cc1`, 13.4 µM.
The same measure, in the same setting: for `CC(C)(C)c1cccc(Nc2nc3nonc3nc2O)c1` the value was 2.2 µM; for `Oc1nc2nonc2nc1Nc1cccc(F)c1F`, 9.7 µM; for `Oc1nc2nonc2nc1Nc1ccc(S(F)(F)(F)(F)F)cc1`, 3.9 µM.
On the same count and under the same terms, under `Oc1nc2nonc2nc1Nc1ccc(F)cc1` stands 38.6 µM.
With `Oc1nc2nonc2nc1Nc1ccc(OCc2ccccc2)cc1`, the EC50 was determined as 2.4 µM.
On the same count and under the same terms, for `Cc1cccc(C)c1Nc1nc2nonc2nc1O` the value was above 100 µM.
The same measure, in the same setting: for `CCCCc1ccc(Nc2nc3nonc3nc2O)c(F)c1` the value was 1.1 µM.
The same measure, in the same setting: for `CCCCOc1cccc(Nc2nc3nonc3nc2O)c1` the value was 2.3 µM; for `Oc1nc2nonc2nc1Nc1ccc(OCC(F)(F)F)c(C(F)(F)F)c1`, 4 µM; for `Oc1nc2nonc2nc1Nc1cc(C(F)(F)F)cc(C(F)(F)F)c1`, 4.5 µM.
Consider `CCCCOc1ccc(Nc2nc3nonc3nc2O)cc1`, for which the EC50 was found to be 3.7 µM.
On the same count and under the same terms, for `Oc1nc2nonc2nc1Nc1ccc(OC(F)(F)F)cc1F` the value was 2.3 µM; for `CCCCCCc1ccc(Nc2nc3nonc3nc2O)cc1`, 4.7 µM; for `Oc1nc2nonc2nc1NC(c1ccccc1)c1ccccc1`, 38.3 µM.
With `Oc1nc2nonc2nc1Nc1ccccc1`, the EC50 amounted to 66.7 µM.
The same measure, in the same setting: for `Oc1nc2nonc2nc1Nc1ccccc1Cl` the value was 6.3 µM.
On the same count and under the same terms, under `Oc1nc2nonc2nc1Nc1ccc(OCCCC(F)(F)F)c(C(F)(F)F)c1` stands 2.1 µM; under `Oc1nc2nonc2nc1NCCC(F)(F)F`, 110 µM; under `Oc1nc2nonc2nc1Nc1ccc(C(F)(F)F)cc1F`, 2.6 µM.
Consider `Oc1nc2nonc2nc1Nc1cc(C(F)(F)F)ccc1F`, for which the EC50 was 5.1 µM.
On the same count and under the same terms, under `Oc1nc2nonc2nc1Nc1cc(F)cc(F)c1` stands 23.4 µM.
On the same count and under the same terms, for `Oc1nc2nonc2nc1Nc1cccc(S(F)(F)(F)(F)F)c1` the value was 3.7 µM.
The same measure, in the same setting: under `Oc1nc2nonc2nc1Nc1ccccc1F` stands 12.5 µM; under `Oc1nc2nonc2nc1Nc1ccc(OC(F)(F)F)c(F)c1`, 2.9 µM; under `Cc1cc(Nc2nc3nonc3nc2O)ccc1OCC(F)(F)F`, 7 µM.
For the molecule `Cc1cc(OC(F)(F)F)ccc1Nc1nc2nonc2nc1O`, the EC50 stood at 4.6 µM.
The same measure, in the same setting: under `Oc1nc2nonc2nc1NC1C2CC3CC(C2)CC1C3` (stereo not drawn) stands 22.8 µM; under `CCCCc1ccc(Nc2nc3nonc3nc2O)cc1`, 2.1 µM.
The same measure, in the same setting: for `COc1cc(OC(F)(F)F)ccc1Nc1nc2nonc2nc1O` the value was 3.8 µM; for `Oc1nc2nonc2nc1Nc1cccc(C(F)(F)F)c1`, 13.3 µM.
Regarding `Oc1nc2nonc2nc1Nc1cccc(OC(F)(F)F)c1`, the EC50 amounted to 5.1 µM.
On the same count and under the same terms, for `Oc1nc2nonc2nc1Nc1ccc(OC(F)(F)Cl)cc1` the value was 1.9 µM; for `Cc1cc(C)c(Nc2nc3nonc3nc2O)c(C)c1`, 113 µM.
On the same count and under the same terms, for `Oc1nc2nonc2nc1Nc1ccc2c(c1)OCO2` the value was 46.9 µM; for `Oc1nc2nonc2nc1Nc1cccc(OCc2ccc(C(F)(F)F)cc2)c1`, 3 µM.
Still for that read-out and setting: for `Oc1nc2nonc2nc1Nc1ccc2c(c1)OC(F)(F)O2` the value was 7.6 µM; for `Oc1nc2nonc2nc1Nc1ccc(C(O)(C(F)(F)F)C(F)(F)F)cc1`, 34 µM; for `Oc1nc2nonc2nc1Nc1cccc2ccccc12`, 20.4 µM.
For `CCc1cccc(Nc2nc3nonc3nc2O)c1`, the EC50 worked out at 25.2 µM.
On the same count and under the same terms, for `CCCCCCc1ccc(Nc2nc3nonc3nc2O)c(F)c1` the value was 3.3 µM.
Still for that read-out and setting: for `CC12CC3CC(C)(C1)CC(Nc1nc4nonc4nc1O)(C3)C2` the value was 2 µM; for `CCc1ccc(Nc2nc3nonc3nc2O)c(F)c1`, 6.7 µM; for `Oc1nc2nonc2nc1Nc1ccc2ccccc2c1`, 4 µM.
The same measure, in the same setting: for `Oc1nc2nonc2nc1Nc1ccc(OC(F)(F)F)c(Cl)c1` the value was 3 µM; for `Cc1ccc(C(F)(F)F)cc1Nc1nc2nonc2nc1O`, 32.8 µM.
Turning to `CCCCCCCCNc1nc2nonc2nc1O`, the concentration giving a half-maximal response (EC50) was 3.4 µM.
With `Oc1nc2nonc2nc1Nc1ccc(C(F)(F)F)cc1`, the concentration for a half-maximal effect (EC50) came to 10.4 µM.
Same read-out and setting: under `Oc1nc2nonc2nc1Nc1ccc(OCC(F)(F)F)cc1` stands 42.3 µM; under `Oc1nc2nonc2nc1NCCc1ccccc1`, 65.5 µM.
Same read-out and setting: under `CCCCCc1ccc(Nc2nc3nonc3nc2O)cc1` stands 2.4 µM; under `Oc1nc2nonc2nc1Nc1ccc(OCC(F)(F)F)c(F)c1`, 10.4 µM.
For the molecule `Oc1nc2nonc2nc1Nc1ccccc1C(F)(F)F`, the EC50 turned out to be 10.6 µM.
As to `Cc1ccc(Nc2nc3nonc3nc2O)cc1`, the concentration giving a half-maximal response (EC50) turned out to be 51.9 µM.
Still for that read-out and setting: for `CC(C)(C#N)c1ccc(Nc2nc3nonc3nc2O)cc1` the value was 35.7 µM.
On to `Oc1nc2nonc2nc1Nc1ccc(OC(F)(F)C(F)F)cc1`, for which the half-maximal effective concentration (EC50) amounted to 7 µM.
Still for that read-out and setting: under `Oc1nc2nonc2nc1Nc1ccc(SC(F)(F)F)cc1` stands 1.4 µM.
On the same count and under the same terms, for `CC(C)(C)c1ccc(Nc2nc3nonc3nc2O)cc1` the value was 3.9 µM; for `O=[N+]([O-])c1cc(Nc2nc3nonc3nc2O)ccc1OC(F)(F)F`, 53.5 µM; for `Oc1nc2nonc2nc1Nc1ccccc1OC(F)(F)F`, 7.1 µM.
With `COc1cccc(Nc2nc3nonc3nc2O)c1`, the 50% effective concentration (EC50) stood at 75.4 µM.
The same measure, in the same setting: for `Oc1nc2nonc2nc1Nc1cccc(C(F)(F)F)c1F` the value was 4.9 µM; for `Oc1nc2nonc2nc1Nc1ccc(Cl)cc1`, 11.7 µM.
Still for that read-out and setting: for `Oc1nc2nonc2nc1Nc1ccc(OCC2CC2)c(C(F)(F)F)c1` the value was 1.8 µM; for `Oc1nc2nonc2nc1Nc1cccc(F)c1`, 31.2 µM.
On the same count and under the same terms, for `CCCCCc1ccc(Nc2nc3nonc3nc2O)c(F)c1` the value was 1.5 µM.
Regarding `Cc1ccc(CNc2nc3nonc3nc2O)cc1`, the half-maximal effective concentration (EC50) was found to be 53.2 µM.
As to `Oc1nc2nonc2nc1Nc1ccc(OC(F)(F)F)cc1Cl`, the half-maximal effective concentration (EC50) is 1.4 µM.
The same measure, in the same setting: for `Oc1nc2nonc2nc1Nc1ccc(OCCCC(F)(F)F)c(F)c1` the value was 4.2 µM; for `CCc1ccc(Nc2nc3nonc3nc2O)cc1`, 10.7 µM; for `Oc1nc2nonc2nc1Nc1ccc(OC(F)F)cc1`, 20.6 µM.
On the same count and under the same terms, under `Fc1cccc(Nc2nc3nonc3nc2Nc2ccccc2F)c1` stands 0.19 µM; under `Oc1nc2nonc2nc1Nc1ccc(C(F)(F)F)c(F)c1`, 11.6 µM.
Same read-out and setting: for `Cc1ccc(Nc2nc3nonc3nc2O)cc1C` the value was 3 µM; for `Oc1nc2nonc2nc1NC12CC3CC(CC(C3)C1)C2`, 7 µM.

The next data set is described as follows: Solubility of compound in PBS at pH 7.4. Type of data set: physicochemical. Particulars: buffer.
A word on the solubility: it is the concentration that dissolves in the medium under given conditions. `Fc1cccc(Nc2nc3nonc3nc2Nc2ccccc2F)c1` yielded a solubility below 10 µM.

A further data set is described as follows: Half life in C57BL/6 mouse at 10 mg/kg, po administered via gavage by LC/MS-MS analysis. Type of data set: ADME, organism-based. Particulars: in vivo. In outline:
(§1)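 Male C57BL/6 mice aged 9–12 weeks received a single 10 mg/kg oral gavage bolus. The vehicle was methylcellulose 90–91%, Tween 80 2–3% and DMSO 6–8% (v/v). Tail-tip blood was drawn into heparinized capillaries and spun at 2000g for 10 min. Plasma was extracted with acetonitrile:methanol (9:1) and quantified by LC–MS/MS against spiked plasma standards (1–100 ng). n = 3.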
Broadly, the half-life is the time in which the quantity being followed falls by half. A lower half-life goes with fast loss. Consider `CCCCOc1ccc(Nc2nc3nonc3nc2O)cc1`, for which the half-life was 18 min.
Same read-out and setting: for `CCCCc1ccc(Nc2nc3nonc3nc2O)cc1` the value was 42 min; for `Oc1nc2nonc2nc1Nc1ccc2ccccc2c1`, 24 min; for `CC(C)(C)c1ccc(Nc2nc3nonc3nc2O)cc1`, 36 min.

The nature of a further data set: Cmax in C57BL/6 mouse at 10 mg/kg, po administered via gavage by LC/MS-MS analysis. Type of data set: ADME, organism-based. Further details: dose 10 mg/kg, route oral. Particulars: in vivo. In a few lines:
as §1
The Cmax is the maximum level reached in the sampled fluid or tissue. `CCCCOc1ccc(Nc2nc3nonc3nc2O)cc1` displayed a Cmax of 3.4 µM.
`CCCCc1ccc(Nc2nc3nonc3nc2O)cc1` yielded a Cmax of 12 µM.
On the same count and under the same terms, under `Oc1nc2nonc2nc1Nc1ccc2ccccc2c1` stands 12.5 µM.
On the same count and under the same terms, for `CC(C)(C)c1ccc(Nc2nc3nonc3nc2O)cc1` the value was 22.3 µM.

A further data set can be described thus: Cmax in Swiss albino mouse at 10 mg/kg, po administered via gavage by LC/MS-MS analysis. Type of data set: ADME, organism-based. Details: dose 10 mg/kg, route oral. The note with it: in vivo. In outline:
(§2)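 Swiss Albino mice were given 10 mg/kg by oral gavage in a triturated Tween 80/0.5% (w/v) methylcellulose formulation, with three replicates per time point. Plasma was precipitated with acetonitrile containing telmisartan internal standard and analyzed by LC–MS/MS using transition m/z 286 → 125. Concentrations came from a standard curve (1–1000 ng/mL).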
In turn, `Oc1nc2nonc2nc1NC12CC3CC(CC(C3)C1)C2` came in with a peak concentration (Cmax) of 18 µM.

A short description of a further data set: Half life in Swiss albino mouse at 10 mg/kg, po administered via gavage by LC/MS-MS analysis. It is filed as ADME, organism-based. Particulars: in vivo. In a few lines: as §2
Molecule `Oc1nc2nonc2nc1NC12CC3CC(CC(C3)C1)C2` had a half-life of 66 min.

These data come from ChEMBL document CHEMBL4602728, “6-Amino[1,2,5]oxadiazolo[3,4-b]pyrazin-5-ol Derivatives as Efficacious Mitochondrial Uncouplers in STAM Mouse Model of Nonalcoholic Steatohepatitis” (J Med Chem, 2020).
